Test results: PMC12219357 (Nature Communications, 2025)
“And” between values parts separate entries of the source, which are not always exact repeats. Identical values can stand only once. “Also recorded” adds a separate entry of the source. Where a SMILES comes first, the peptide text is derived from it. The star is where a group is joined. 5FAM = O=C1OC2(c3ccc(O)cc3Oc3cc(O)ccc32)c2ccc(C(=O)*)cc21

Key:
Type in all cases: in vivo, human
[1] = tested on: nerves (head and neck surgery); assay: Quantitative image analysis of intraoperative nerve fluorescence; conditions: for Background fluorescence, mean pixel intensity (MPI): FL images
Procedure, shortened: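 Paired white-light and fluorescence images taken intraoperatively through a surgical microscope with a yellow 560 fluorescence module. Analysis used the green channel of fluorescence images and 5–20 elliptical ROIs per nerve and per adjacent non-nerve tissue. After background subtraction, SBR = nerve MPI / background MPI. Statistics: Welch ANOVA, Kruskal-Wallis, Wilcoxon rank sum.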

[2] = tested on: adult patients with head and neck neoplasms undergoing parotidectomy or thyroidectomy
[3] = tested on: adult patients with head and neck neoplasms; assay: Vital signs, physical examination and 12-lead ECG
[4] = tested on: adult patients with head and neck neoplasms; assay: Clinical laboratory assessments
Procedure, shortened: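 Test compound given as a single IV infusion over 30 min on Day 1, at dose tiers of 100–600 mg. Hematology, chemistry, coagulation and urinalysis were run at the preoperative visit, then repeated on Day 1 before dosing and at end of infusion. Histamine, tryptase, C3a and C5 were sampled before, during and after infusion. Further safety labs on Day 15 (±8 days) and Day 28 (+5 days). Summarized descriptively by dose.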

[5] = Pharmacokinetics after intravenous infusion
[6] = tested on: nerves (head and neck surgery); assay: Visualization Scoring System; conditions: 500 mg

CC(C)[C@H](NC(=O)[C@H](Cc1ccc(O)cc1)NC(=O)[C@H](Cc1ccc(O)cc1)NC(=O)[C@@H]1CCCN1C(=O)[C@H](CCC(=O)O)NC(=O)[C@H](CCC(=O)O)NC(=O)[C@H](Cc1c[nH]c2ccccc12)NC(=O)[C@@H]1CCCN1C(=O)[C@@H](NC(=O)[C@H](CCC(N)=O)NC(=O)c1ccc2c(c1)C(=O)OC21c2ccc(O)cc2Oc2cc(O)ccc21)C(C)C)C(=O)N[C@H](C(=O)N[C@@H](CCCCN)C(=O)N[C@@H](CCCCN)C(=O)N[C@@H](CO)C(=O)N[C@@H](CO)C(=O)NCC(=O)NCC(N)=O)C(C)C [bevonescein] (5FAM-QVPWEEPYYVVKKSSGG-NH2; C-terminus assumed)
SBR, FL images ([1]; 500 mg cohort (dose comparison)): 3.0 ± 1.0
Background fluorescence, mean pixel intensity (MPI) ([1]; 500 mg cohort): 39.5 ± 17
Signal-to-background ratio (SBR), fluorescence (FL) images ([1]; 500 mg, 54 evaluable nerves in 14 subjects, mean ± SD): 2.1 ± 0.8 and 2.08 ± 0.83
Fluorescent SBR of nerves, early (1-3 h) versus late (3-5 h) timing cohorts ([1]; 500 mg, infusion to incision, two-sided Wilcoxon rank sum test): not statistically different; also recorded: no significant difference
Background fluorescence, mean pixel intensity (MPI) ([1]; 600 mg cohort, Welch ANOVA p < 0.01 vs 500 mg): 73.2 ± 34
SBR, FL images ([1]; 600 mg cohort, Kruskal-Wallis p > 0.05 vs 500 mg): 2.2 ± 1.6
AEs greater than grade 1 attributable to the study drug ([2]; 27 patients): no adverse events greater than grade 1
AEs assessed as possibly related to the study drug ([2]; 27 subjects, all doses, resolved without intervention): a single adverse event
Tolerability of preoperative intravenous infusion ([2]; 100-600 mg): well tolerated
Dose-limiting toxicity (DLT) ([2]; all doses 100-600 mg, single IV infusion over 30 min, 27 patients, NCI CTCAE): no dose-limiting toxicity
Changes from baseline in vital signs ([3]; all cohorts): no clinically significant or relevant differences
ECG values ([3]; all patients, 12-lead ECG): normal or non-clinically significant abnormal ECG values
Hematology, chemistry, coagulation, and urinalysis findings ([4]; all patients, as deemed by the investigators): normal ranges or not clinically significant abnormalities
Tryptase and complements C3a and C5 levels ([4]; during the study): remained stable
Increase of mean unbound AUClast over the 6-fold increase in dose ([5]; 100 to 600 mg, bevonescein not bound to plasma or tissue proteins): 6.1 fold
Free fraction ([5]; from unbound vs total AUClast): approximately 30%
Improvement in nerve length with FL images, share of subjects (so in the source) [6]: 78%
Subjects with some improvement in visible nerve length ([6]; 14 subjects): 100%
Individual nerves with improvement in length measurements ([6]; n = 42/54 nerves, paired FL overlay vs WLR): 78%
